Source: PubChem (The Scripps Research Institute Molecular Screening Center)
CHRM5 antagonist = human M5 muscarinic receptor antagonists, primary screen, CHO cells, Fluo-8 calcium fluorescence | inhibition, % at 3 µM | 0.59% of 360,000 active | CHO-hM5 cells, ACh EC80 | Muscarinic acetylcholine receptor M5 (Homo sapiens), P08912;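 active = inhibition above a per-plate cutoff, the mean of that plate's test compounds plus 3 SD, cut at about 27% in these data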;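 note: 0% = acetylcholine EC80 with DMSO and 100% = DMSO without agonist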
CHRM1 agonist = human M1 muscarinic receptor agonists, primary screen, Fluo-8 calcium fluorescence, CHO-K1 cells, HTS | activation, % at 3 µM | Muscarinic acetylcholine receptor M1 (Homo sapiens), P11229 | CHO-K1 hM1, agonist mode; 0% DMSO, 100% acetylcholine EC100 | 0.33% of 360,000 active | AID 588814, 2011;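 active = activation above the run's mean compound activation plus 3 SD, cut at about 16% in these data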;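 note: peak over basal fluorescence ratio within a 140 s kinetic read after compound addition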
Target sequence (P11229 whole entry, looked up): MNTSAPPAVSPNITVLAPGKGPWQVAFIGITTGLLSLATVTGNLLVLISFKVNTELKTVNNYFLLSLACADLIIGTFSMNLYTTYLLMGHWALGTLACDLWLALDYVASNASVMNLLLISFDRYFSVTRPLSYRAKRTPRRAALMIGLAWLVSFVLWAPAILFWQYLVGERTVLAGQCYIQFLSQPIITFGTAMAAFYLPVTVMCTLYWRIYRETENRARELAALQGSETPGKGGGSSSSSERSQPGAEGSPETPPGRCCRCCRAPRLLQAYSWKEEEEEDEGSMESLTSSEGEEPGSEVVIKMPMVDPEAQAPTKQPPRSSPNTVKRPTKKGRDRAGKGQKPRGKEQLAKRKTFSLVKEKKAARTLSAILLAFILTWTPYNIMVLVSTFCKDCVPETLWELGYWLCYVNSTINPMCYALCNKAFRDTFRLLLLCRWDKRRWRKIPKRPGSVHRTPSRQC
M1 antag = human M1 muscarinic receptor antagonists, primary screen, CHO-K1 cells, Fluo-8 calcium fluorescence, 1536-well. CHO-K1 hM1, ACh EC80 antagonist. inhibition, % at 3 µM. 1.3% of 360,000 active. AID 588852, 2011;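 active = percent inhibition above its own plate's cutoff, namely the mean of that plate's compound wells plus 3 SD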;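 note: peak over basal fluorescence ratio during 140 s after agonist addition; 0% = ACh EC80 plus DMSO and 100% = DMSO alone without agonist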
CHRM1 PAM = human M1 muscarinic receptor positive allosteric modulators, primary screen, CHO-K1 cells, Fluo-8 calcium fluorescence, 1536-well; activation, % at 3 µM; 0.088% of 360,000 active; CHO-K1 hM1, ACh EC20; 0% = ACh EC20, 100% = maximal ACh; in the data active = activation above about 19%, passing the limit was not always enough
CHRM5 agonist = human M5 muscarinic receptor agonists, primary screen, CHO-K1 cells, Fluo-8 calcium fluorescence; Muscarinic acetylcholine receptor M5 (Homo sapiens), P08912; activation, % at 3 µM; 0.19% of 360,000 active; CHO-K1 hM5 cells; 0% DMSO wells, 100% maximal acetylcholine response; AID 624037, 2012;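 active = activation above the run's mean over test compounds plus 3 SD, cut at about 23% in these data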;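 note: signal is peak over basal fluorescence ratio across the kinetic read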
M5 PAM = human M5 muscarinic receptor positive allosteric modulators, primary screen, CHO-K1 cells, Fluo-8 calcium fluorescence. CHO-K1 hM5, ACh EC20 PAM; 0% = ACh EC20, 100% = ACh EC100. Muscarinic acetylcholine receptor M5 (Homo sapiens), P08912. 0.3% of 360,000 active. AID 624038, 2012. activation, % at 3 µM;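 active = activation above the run cutoff, the mean activation of all test compounds plus 3 SD, cut at about 18% in these data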
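System: CHO-K1 hM5 cells. Reagent: acetylcholine, EC20 level. Compound dosing: single dose, 3 µM nominal final test concentration. Timing: Post-acetylcholine fluorescence recording 140 s. Detection: Fluo-8 calcium fluorescence. Read-out: % activation, ACh-normalized. Benchmarks: ACh EC20 and EC100 wells. Repeats: singlicate, one well per test compound.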
* hit, by the source's call; . = no result given. Hits are enriched below; roughly 2.1% of the tested compounds scored in any of these assays.

SMILES | CHRM5 antagonist | CHRM1 agonist | M1 antag | CHRM1 PAM | CHRM5 agonist | M5 PAM
CC(C)[N+](C)(C)CC(O)CN(c1ccccc1)c1ccccc1 (configuration not stated) | 27* | -9 | 86* | -28 | -17 | -35
CC1CN(CCCOc2ccc([N+](=O)[O-])cc2)CC(C)O1 (configuration not stated) | 1 | -8 | 7 | -4 | -4 | 0
COc1cc(OC)nc(NC(=O)CSc2nnc(-c3ccccc3)n2C2CCCCC2)n1 | 15 | 1 | 14 | -3 | 0 | 25*
COc1cccc(C(c2c(NC(=O)c3ccco3)sc(C)c2C)N2CCOCC2)c1 (configuration not stated) | 6 | -2 | -6 | 5 | -5 | -5
CN(C(=O)COC(=O)c1n[nH]c2ccccc12)C1CCS(=O)(=O)C1 (configuration not stated) | 8 | -5 | -8 | 1 | -3 | -1
CCOc1ccc(NC(=O)CN2C(=O)COc3ccc(S(=O)(=O)N4CCCC4)cc32)cc1 | 1 | -5 | -9 | 4 | -5 | -1
COc1ccc(C2=Nn3c(nnc3-c3ccccc3OC)SC2)cc1OCC1CC1 | -3 | -10 | -10 | 6 | -11 | -6
CN1CCN(NC(=O)c2cc(-c3ccccn3)nc3ccccc23)CC1 | 11 | -3 | 0 | 3 | -2 | 2
O=C(Nc1ccc(Br)cc1)c1ccc(F)c(S(=O)(=O)NCc2cccs2)c1 | 38* | -2 | 34* | -19 | 9 | -18
CCN(CC)C(CNC(=O)CSc1nnnn1-c1c(C)cccc1C)c1ccco1 (configuration not stated) | -3 | -6 | 37* | -21 | -5 | 4
COc1ccc(NC(=O)C2CCN(c3nc(-c4ccc(OC)cc4)no3)CC2)cc1 | -2 | -4 | 18 | -12 | 1 | 0
CC(C)CNc1ncnc2c1ncn2[C@H]1CN(Cc2ccc(-c3ccccc3)cc2)C[C@@H](CO)O1 | 23 | 3 | 28* | -9 | 5 | -9
CC(=C/c1ccccc1)/C=N/n1c(-c2ccncc2)n[nH]c1=S | 4 | 30* | -1 | 5 | 18 | 1
COc1ccc(-c2c[n+](CC(=O)N3c4ccccc4Sc4ccccc43)c3n2CCC3)cc1 | 41* | -8 | 86* | -27 | -18 | -35
COC(=O)C1CC(O)CN1C(=O)Nc1cccc(C(F)(F)F)c1 (configuration not stated) | -16 | -2 | -3 | 12 | 2 | 5
c1ccc2c(c1)CCN(c1ncnc3c1[nH]c1ccccc13)C2 | 26 | 3 | 43* | -11 | -5 | -49
OC(CNCCNc1ncccc1C(F)(F)F)COc1ccc(F)cc1 (configuration not stated) | -5 | 40* | 19 | -14 | -10 | 3
O=C(NCc1ccccc1)/C(=C\c1cccc([N+](=O)[O-])c1)NC(=O)c1ccco1 | -4 | -1 | -10 | 2 | 0 | -1
CCOc1ccccc1CNC(=O)C1CCCN(c2nnc(C)c3c(C)n(-c4ccccc4)nc23)C1 (configuration not stated) | -10 | -6 | 43* | -19 | -10 | -2
O=C(CCN1CCN(c2ccc([N+](=O)[O-])cc2)CC1)c1ccc(Cl)cc1 | 5 | -4 | 38* | -19 | -1 | -10
CCOC(=O)N1CCN(C(=O)CSCC(=O)Nc2nc(-c3ccc(OC)cc3)cs2)CC1 | 3 | -1 | 1 | 6 | 6 | -1
CSc1ncc(CN2CCN(CC=C(C)C)C(CCO)C2)cn1 (configuration not stated) | 7 | -10 | 27* | -14 | -2 | -4
CSc1ncc(CN2CCN(C(C)C)C(CCO)C2)cn1 (configuration not stated) | 4 | -7 | -1 | 8 | 2 | 4
OC(COCC1CC=CCC1)Cn1cnc2ccccc21 (configuration not stated) | -12 | 2 | -12 | 24* | 5 | 8
CCc1c(-c2ccc(Cl)cc2)ncn1Cc1cccc(-c2ccccc2)c1 | -4 | . | . | . | -5 | -7
